# “And” between values parts separate entries of the source, which are not always exact repeats. Equal values may be shown once.
# Test system: HEK-293T
# Assay: Multiplex assay against HEK293T
# Assay type: toxicity, cell-based
# Conditions: human
# In short: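 Live cells carried four stains from seeding: Hoechst33342, BioTracker Green Microtubule Cytoskeleton Dye, MitoTracker Red and Annexin V Alexa Fluor 680. They were imaged on a CQ1 microscope at 37°C and 5% CO2 after compound addition. Using CellPathfinder machine-learning gating, cells were split into Hoechst high-intensity objects or normal cells, normal cells into healthy, pyknosed or fragmented nuclei, and pyknosed cells into mitotic or apoptotic; tubulin, mitochondrial-mass and membrane-permeability phenotypes are per cents of healthy-nucleus cells.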
# [1] = 12 h, 1 µM, compound concentration 1 uM
# [2] = 12 h, 10 µM, compound concentration 10 uM
# [3] = 24 h, 1 µM, compound concentration 1 uM
# [4] = 24 h, 10 µM, compound concentration 10 uM
# [5] = 48 h, 1 µM, compound concentration 1 uM
# [6] = 48 h, 10 µM, compound concentration 10 uM
structure (smiles),measurement,setting,value
N#Cc1c(Oc2cccc(OS(=O)(=O)CCCC(F)(F)F)c2)cccc1C(F)(F)F,Population Apoptotic (%),[1],35% and 63%
same,Population Fragmented Nuclei (%),[1],4% and 6%
same,Population Healthy Nuclei (%),[1],86% and 75%
same,Population Hoechst High Intensity Objects (%),[1],5% and 11%
same,Population Membrane Permeable-Phenotype (%),[1],0%
same,Population Mitochondria Different-Phenotype (%),[1],46% and 60%
same,Population Mitotic Cells (%),[1],65% and 36%
same,Population Normal (%),[1],94% and 88%
same,Population Pyknosed Nuclei (%),[1],8% and 17%
same,Population Tubulin-Different-Phenotype (%),[1],38% and 28%
same,Total Cell Count,[1],490 and 349
same,Population Apoptotic (%),[2],42% and 44%
same,Population Fragmented Nuclei (%),[2],8% and 6%
same,Population Healthy Nuclei (%),[2],65% and 64%
same,Population Membrane Permeable-Phenotype (%),[2],0%
same,Population Mitochondria Different-Phenotype (%),[2],74% and 81%
same,Population Mitotic Cells (%),[2],57% and 55%
same,Population Normal (%),[2],89% and 59%
same,Population Pyknosed Nuclei (%),[2],25% and 28%
same,Population Tubulin-Different-Phenotype (%),[2],65% and 58%
same,Total Cell Count,[2],290 and 318
same,Population Apoptotic (%),[3],28% and 60%
same,Population Fragmented Nuclei (%),[3],10% and 8%
same,Population Healthy Nuclei (%),[3],77% and 81%
same,Population Hoechst High Intensity Objects (%),[3],3% and 9%
same,Population Membrane Permeable-Phenotype (%),[3],0%
same,Population Mitochondria Different-Phenotype (%),[3],34% and 48%
same,Population Mitotic Cells (%),[3],71% and 40%
same,Population Normal (%),[3],96% and 90%
same,Population Pyknosed Nuclei (%),[3],12% and 9%
same,Population Tubulin-Different-Phenotype (%),[3],26% and 20%
same,Total Cell Count,[3],654 and 412
same,Population Apoptotic (%),[4],43% and 45%
same,Population Fragmented Nuclei (%),[4],9% and 10%
same,Population Healthy Nuclei (%),[4],77% and 61%
same,Population Membrane Permeable-Phenotype (%),[4],0%
same,Population Mitochondria Different-Phenotype (%),[4],66% and 68%
same,Population Mitotic Cells (%),[4],56% and 54%
same,Population Normal (%),[4],86% and 52%
same,Population Pyknosed Nuclei (%),[4],13% and 27%
same,Population Tubulin-Different-Phenotype (%),[4],56% and 41%
same,Total Cell Count,[4],338 and 312
same,Population Apoptotic (%),[5],20% and 56%
same,Population Fragmented Nuclei (%),[5],13% and 12%
same,Population Healthy Nuclei (%),[5],81% and 82%
same,Population Hoechst High Intensity Objects (%),[5],1% and 5%
same,Population Membrane Permeable-Phenotype (%),[5],1% and 0%
same,Population Mitochondria Different-Phenotype (%),[5],21% and 23%
same,Population Mitotic Cells (%),[5],79% and 43%
same,Population Normal (%),[5],98% and 94%
same,Population Pyknosed Nuclei (%),[5],5%
same,Population Tubulin-Different-Phenotype (%),[5],15% and 13%
same,Total Cell Count,[5],986 and 568
same,Population Apoptotic (%),[6],44% and 58%
same,Population Fragmented Nuclei (%),[6],11%
same,Population Healthy Nuclei (%),[6],78% and 69%
same,Population Membrane Permeable-Phenotype (%),[6],0%
same,Population Mitochondria Different-Phenotype (%),[6],44% and 47%
same,Population Mitotic Cells (%),[6],55% and 41%
same,Population Normal (%),[6],94% and 75%
same,Population Pyknosed Nuclei (%),[6],10% and 18%
same,Population Tubulin-Different-Phenotype (%),[6],29% and 23%
same,Total Cell Count,[6],464 and 363
CN(C)C(=O)Cn1cc(-c2ccc(-c3cncc4ccccc34)cc2)cn1,Population Apoptotic (%),[1],52% and 40%
same,Population Fragmented Nuclei (%),[1],5% and 4%
same,Population Healthy Nuclei (%),[1],81% and 80%
same,Population Hoechst High Intensity Objects (%),[1],7% and 2%
same,Population Membrane Permeable-Phenotype (%),[1],0%
same,Population Mitochondria Different-Phenotype (%),[1],50% and 58%
same,Population Mitotic Cells (%),[1],47% and 59%
same,Population Normal (%),[1],92% and 97%
same,Population Pyknosed Nuclei (%),[1],12% and 14%
same,Population Tubulin-Different-Phenotype (%),[1],35% and 23%
same,Total Cell Count,[1],411 and 337
same,Population Apoptotic (%),[2],48% and 69%
same,Population Fragmented Nuclei (%),[2],8%
same,Population Healthy Nuclei (%),[2],73% and 76%
same,Population Membrane Permeable-Phenotype (%),[2],0%
same,Population Mitochondria Different-Phenotype (%),[2],65% and 69%
same,Population Mitotic Cells (%),[2],51% and 30%
same,Population Normal (%),[2],93% and 80%
same,Population Pyknosed Nuclei (%),[2],17% and 15%
same,Population Tubulin-Different-Phenotype (%),[2],47% and 43%
same,Total Cell Count,[2],264 and 321
same,Population Apoptotic (%),[3],47% and 40%
same,Population Fragmented Nuclei (%),[3],10% and 6%
same,Population Healthy Nuclei (%),[3],79% and 82%
same,Population Hoechst High Intensity Objects (%),[3],6% and 7%
same,Population Membrane Permeable-Phenotype (%),[3],0%
same,Population Mitochondria Different-Phenotype (%),[3],38% and 45%
same,Population Mitotic Cells (%),[3],52% and 60%
same,Population Normal (%),[3],93% and 92%
same,Population Pyknosed Nuclei (%),[3],10%
same,Population Tubulin-Different-Phenotype (%),[3],24% and 23%
same,Total Cell Count,[3],498 and 355
same,Population Apoptotic (%),[4],48% and 45%
same,Population Fragmented Nuclei (%),[4],9% and 10%
same,Population Healthy Nuclei (%),[4],75%
same,Population Hoechst High Intensity Objects (%),[4],6% and 14%
same,Population Membrane Permeable-Phenotype (%),[4],0%
same,Population Mitochondria Different-Phenotype (%),[4],65% and 53%
same,Population Mitotic Cells (%),[4],51% and 54%
same,Population Normal (%),[4],93% and 85%
same,Population Pyknosed Nuclei (%),[4],14% and 13%
same,Population Tubulin-Different-Phenotype (%),[4],44% and 30%
same,Total Cell Count,[4],283 and 362
same,Population Apoptotic (%),[5],35% and 60%
same,Population Fragmented Nuclei (%),[5],19% and 11%
same,Population Healthy Nuclei (%),[5],74% and 82%
same,Population Hoechst High Intensity Objects (%),[5],8% and 5%
same,Population Membrane Permeable-Phenotype (%),[5],1% and 0%
same,Population Mitochondria Different-Phenotype (%),[5],40% and 32%
same,Population Mitotic Cells (%),[5],64% and 39%
same,Population Normal (%),[5],91% and 94%
same,Population Pyknosed Nuclei (%),[5],6% and 5%
same,Population Tubulin-Different-Phenotype (%),[5],25% and 17%
same,Total Cell Count,[5],554 and 430
same,Population Apoptotic (%),[6],66% and 59%
same,Population Fragmented Nuclei (%),[6],23%
same,Population Healthy Nuclei (%),[6],63% and 70%
same,Population Hoechst High Intensity Objects (%),[6],11% and 8%
same,Population Membrane Permeable-Phenotype (%),[6],0%
same,Population Mitochondria Different-Phenotype (%),[6],56% and 43%
same,Population Mitotic Cells (%),[6],33% and 40%
same,Population Normal (%),[6],88% and 91%
same,Population Pyknosed Nuclei (%),[6],12% and 6%
same,Population Tubulin-Different-Phenotype (%),[6],30% and 23%
same,Total Cell Count,[6],379 and 429
Cc1cccc(NC(=O)CN2CCC(c3ccccn3)CC2)c1.Cl.Cl,Population Apoptotic (%),[1],34% and 46%
same,Population Fragmented Nuclei (%),[1],7% and 5%
same,Population Healthy Nuclei (%),[1],76% and 82%
same,Population Hoechst High Intensity Objects (%),[1],5% and 3%
same,Population Membrane Permeable-Phenotype (%),[1],0%
same,Population Mitochondria Different-Phenotype (%),[1],54%
same,Population Mitotic Cells (%),[1],65% and 53%
same,Population Normal (%),[1],94% and 96%
same,Population Pyknosed Nuclei (%),[1],15% and 11%
same,Population Tubulin-Different-Phenotype (%),[1],33% and 22%
same,Total Cell Count,[1],348 and 277
same,Population Apoptotic (%),[2],61% and 43%
same,Population Fragmented Nuclei (%),[2],6% and 10%
same,Population Healthy Nuclei (%),[2],71% and 70%
same,Population Hoechst High Intensity Objects (%),[2],9% and 14%
same,Population Membrane Permeable-Phenotype (%),[2],0%
same,Population Mitochondria Different-Phenotype (%),[2],63% and 79%
same,Population Mitotic Cells (%),[2],38% and 56%
same,Population Normal (%),[2],90% and 85%
same,Population Pyknosed Nuclei (%),[2],21% and 18%
same,Population Tubulin-Different-Phenotype (%),[2],50% and 35%
same,Total Cell Count,[2],291 and 273
same,Population Apoptotic (%),[3],32% and 45%
same,Population Fragmented Nuclei (%),[3],8% and 10%
same,Population Healthy Nuclei (%),[3],81% and 79%
same,Population Hoechst High Intensity Objects (%),[3],3% and 4%
same,Population Membrane Permeable-Phenotype (%),[3],0%
same,Population Mitochondria Different-Phenotype (%),[3],30% and 44%
same,Population Mitotic Cells (%),[3],67% and 54%
same,Population Normal (%),[3],96% and 95%
same,Population Pyknosed Nuclei (%),[3],9% and 10%
same,Population Tubulin-Different-Phenotype (%),[3],22% and 18%
same,Total Cell Count,[3],451 and 339
same,Population Apoptotic (%),[4],59% and 50%
same,Population Fragmented Nuclei (%),[4],8% and 11%
same,Population Healthy Nuclei (%),[4],74% and 75%
same,Population Hoechst High Intensity Objects (%),[4],7%
same,Population Membrane Permeable-Phenotype (%),[4],0%
same,Population Mitochondria Different-Phenotype (%),[4],60% and 64%
same,Population Mitotic Cells (%),[4],40% and 50%
same,Population Normal (%),[4],92%
same,Population Pyknosed Nuclei (%),[4],17% and 13%
same,Population Tubulin-Different-Phenotype (%),[4],38% and 26%
same,Total Cell Count,[4],350 and 348
same,Population Apoptotic (%),[5],30% and 46%
same,Population Fragmented Nuclei (%),[5],13% and 8%
same,Population Healthy Nuclei (%),[5],76% and 83%
same,Population Hoechst High Intensity Objects (%),[5],2% and 4%
same,Population Membrane Permeable-Phenotype (%),[5],0%
same,Population Mitochondria Different-Phenotype (%),[5],25% and 24%
same,Population Mitotic Cells (%),[5],69% and 53%
same,Population Normal (%),[5],97% and 95%
same,Population Pyknosed Nuclei (%),[5],9% and 8%
same,Population Tubulin-Different-Phenotype (%),[5],21% and 13%
same,Total Cell Count,[5],688 and 524
same,Population Apoptotic (%),[6],46% and 48%
same,Population Fragmented Nuclei (%),[6],13% and 16%
same,Population Healthy Nuclei (%),[6],75% and 76%
same,Population Hoechst High Intensity Objects (%),[6],4% and 2%
same,Population Membrane Permeable-Phenotype (%),[6],0%
same,Population Mitochondria Different-Phenotype (%),[6],45% and 37%
same,Population Mitotic Cells (%),[6],53% and 51%
same,Population Normal (%),[6],95% and 97%
same,Population Pyknosed Nuclei (%),[6],10% and 7%
same,Population Tubulin-Different-Phenotype (%),[6],26% and 20%
same,Total Cell Count,[6],515 and 544

# Reference: ChEMBL document CHEMBL5724801, “EUbOPEN Chemogenomics Library - Multiplex” (2024)
